Assays:
Format in all cases: functional, cell-based
[1] = Antiproliferative activity against mouse +SA cells by MTT assay; conditions: +SA cell
Summary of the method: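 Mouse +SA mammary epithelial cells in serum-free DMEM/F12 with BSA, transferrin, insulin and EGF. Compounds from DMSO stock conjugated to BSA (overnight, 37 °C); 0–40 µM, final DMSO <0.1%. MTT 0.42 mg/mL for 4 h at 37 °C, isopropanol solubilization, OD 570 nm. Cell number from a standard curve; IC50 by non-linear regression.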

MCF7 = test: Antiproliferative activity against human MCF7 cells by MTT assay
Summary of the method: (§1)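 Cells plated at 8 × 10^3/well (MDA-MB-231) or 10^4/well (MCF7) in 96-well plates. Compounds fed in media with 5% FBS (MDA-MB-231) or 1% FBS (MCF7). MTT read-out of viable cells.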

MDA-MB-231 [2] = test: Antiproliferative activity against human MDA-MB-231 cells by MTT assay; summary of the method: as §1
MDA-MB-231 [3] = test: Antimigratory activity against human MDA-MB-231 cells after 24 hrs by wound-healing assay; conditions: MDA-MB-231, 24 h
Summary of the method: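 MDA-MB-231 in RPMI 1640 with 10% FBS grown to >95% confluent monolayer, scratched with a pipette tip and washed. Then 24 h exposure in 0.5% serum at five non-toxic concentrations in DMSO, triplicate, DMSO as negative control. Diff Quick fixed and stained; migrated cells counted in ≥3 random 40× fields. IC50 = concentration inhibiting migration of 50% of cells.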

IC50 (MCF7)	IC50 (MDA-MB-231 [2])	IC50 (MDA-MB-231 [3])	Compound	IC50 [1]
> 20 µM	9.6 µM	8.1 µM	CC(C)=CCC/C(C)=C/CC/C(C)=C/CC[C@]1(C)CCc2c3c(c(C)c(C)c2O1)OCN(CCCO)C3	2.5 µM
–	–	–	CC(C)=CCC/C(C)=C/CC/C(C)=C/CC[C@]1(C)CCc2c3c(c(C)c(C)c2O1)OCN(C1CCN(Cc2ccccc2)CC1)C3	8.7 µM
–	–	–	CC(C)=CCC/C(C)=C/CC/C(C)=C/CC[C@]1(C)CCc2c3c(c(C)c(C)c2O1)OCN(CCO)C3	1.7 µM
> 20 µM	27.3 µM	–	CC(C)=CCC/C(C)=C/CC/C(C)=C/CC[C@]1(C)CCc2c3c(c(C)c(C)c2O1)OCN(Cc1ccccc1)C3	2 µM
–	–	–	CC(C)=CCC/C(C)=C/CC/C(C)=C/CC[C@]1(C)CCc2c3c(cc(C)c2O1)OCN(CCCCC(=O)O)C3	11.9 µM
–	–	> 40 µM	CC(C)=CCC/C(C)=C/CC/C(C)=C/CC[C@]1(C)CCc2cc(O)cc(C)c2O1 [DELTA-TOCOTRIENOL]	–
–	–	–	CC(C)=CCC/C(C)=C/CC/C(C)=C/CC[C@]1(C)CCc2c3c(cc(C)c2O1)OCN(Cc1cccc([N+](=O)[O-])c1)C3	29.1 µM
> 20 µM	0.8 µM	–	CC(C)=CCC/C(C)=C/CC/C(C)=C/CC[C@]1(C)CCc2c3c(c(C)c(C)c2O1)OCN(CC1CCNCC1)C3	4.6 µM
–	–	–	CC(C)=CCC/C(C)=C/CC/C(C)=C/CC[C@]1(C)CCc2c3c(cc(C)c2O1)OCN(CCCCCC(=O)O)C3	5.1 µM
–	–	–	CC(C)=CCC/C(C)=C/CC/C(C)=C/CC[C@]1(C)CCc2c3c(cc(C)c2O1)OCN(C)C3	1.3 µM
–	–	–	CC(C)=CCC/C(C)=C/CC/C(C)=C/CC[C@]1(C)CCc2c3c(c(C)c(C)c2O1)OCN(C)C3	2.2 µM
–	–	–	CCOC(CCN1COc2c(C)c(C)c3c(c2C1)CC[C@@](C)(CC/C=C(\C)CC/C=C(\C)CCC=C(C)C)O3)OCC	9.3 µM
–	–	–	CCOC(CCN1COc2cc(C)c3c(c2C1)CC[C@@](C)(CC/C=C(\C)CC/C=C(\C)CCC=C(C)C)O3)OCC	1 µM
6 µM	> 5 µM	1.3 µM	CC(C)=CCC/C(C)=C/CC/C(C)=C/CC[C@]1(C)CCc2c3c(cc(C)c2O1)OCN(CCO)C3	4.2 µM
–	–	–	COc1ccc(CCN2COc3cc4c(c(C)c3C2)O[C@](C)(CC/C=C(\C)CC/C=C(\C)CCC=C(C)C)CC4)cc1OC	0.84 µM
–	–	–	CC(C)=CCC/C(C)=C/CC/C(C)=C/CC[C@]1(C)CCc2c3c(c(C)c(C)c2O1)OCN(CCCCC(=O)O)C3	1.8 µM
–	–	–	CC(C)=CCC/C(C)=C/CC/C(C)=C/CC[C@]1(C)CCc2c3c(c(C)c(C)c2O1)OCN(Cc1cccc([N+](=O)[O-])c1)C3	24.6 µM
–	–	–	CC(C)=CCC/C(C)=C/CC/C(C)=C/CC[C@]1(C)CCc2c3c(c(C)c(C)c2O1)OCN(CCCCCC(=O)O)C3	5 µM
–	–	–	CC(C)=CCC/C(C)=C/CC/C(C)=C/CC[C@]1(C)CCc2c(CO)c(O)cc(C)c2O1	> 20 µM
–	–	–	CC(C)=CCC/C(C)=C/CC/C(C)=C/CC[C@]1(C)CCc2cc3c(c(C)c2O1)CN(CCO)CO3	0.96 µM
–	–	–	CC(C)=CCC/C(C)=C/CC/C(C)=C/CC[C@]1(C)CCc2c(CO)c(O)c(C)c(C)c2O1	2.6 µM
–	–	–	C=CCN1COc2c(C)c(C)c3c(c2C1)CC[C@@](C)(CC/C=C(\C)CC/C=C(\C)CCC=C(C)C)O3	11.6 µM
–	–	–	CC(C)=CCC/C(C)=C/CC/C(C)=C/CC[C@]1(C)CCc2cc(O)c(CO)c(C)c2O1	6.6 µM

Source: ChEMBL document CHEMBL2380254, “Optimization of tocotrienols as antiproliferative and antimigratory leads” (Eur J Med Chem, 2013)
